Experimental data as given in ChEMBL document CHEMBL4118042, “Cucurbitane Glucosides from the Crude Extract of Siraitia grosvenorii with Moderate Effects on PGC-1α Promoter Activity” (J Nat Prod, 2017).

Legend:
Type in all cases: cell-based
[1] = target: T1, Peroxisome proliferator-activated receptor gamma coactivator 1-alpha (Homo sapiens) (UniProt Q9UBK2); test: Activation of PGC1alpha transcriptional activity (unknown origin) expressed in HEK293 cells at 10 uM after overnight incubation by luciferase reporter gene assay relative to control
T1 sequence (whole entry): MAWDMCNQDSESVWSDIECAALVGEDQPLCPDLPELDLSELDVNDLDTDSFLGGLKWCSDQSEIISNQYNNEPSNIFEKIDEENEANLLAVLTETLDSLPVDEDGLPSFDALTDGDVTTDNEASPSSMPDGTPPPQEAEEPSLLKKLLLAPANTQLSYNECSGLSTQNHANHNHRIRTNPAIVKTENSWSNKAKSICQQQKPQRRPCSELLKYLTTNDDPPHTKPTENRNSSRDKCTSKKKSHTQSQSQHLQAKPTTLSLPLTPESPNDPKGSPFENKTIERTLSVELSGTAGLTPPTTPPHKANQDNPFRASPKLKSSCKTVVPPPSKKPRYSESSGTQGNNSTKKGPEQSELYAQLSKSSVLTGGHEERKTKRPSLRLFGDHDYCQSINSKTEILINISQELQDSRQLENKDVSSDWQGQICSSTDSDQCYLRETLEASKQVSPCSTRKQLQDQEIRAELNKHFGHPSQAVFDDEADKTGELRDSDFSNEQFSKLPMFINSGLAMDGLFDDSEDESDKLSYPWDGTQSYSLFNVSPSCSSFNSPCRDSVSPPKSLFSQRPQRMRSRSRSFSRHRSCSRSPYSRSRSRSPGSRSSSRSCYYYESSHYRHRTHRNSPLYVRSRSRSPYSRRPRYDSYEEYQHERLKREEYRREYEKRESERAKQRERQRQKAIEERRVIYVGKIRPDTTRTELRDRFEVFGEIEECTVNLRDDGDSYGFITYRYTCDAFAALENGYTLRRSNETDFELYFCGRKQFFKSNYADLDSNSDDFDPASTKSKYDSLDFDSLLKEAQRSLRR
Summary of the method: (§1)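 HEK293 cells stably carrying a luciferase reporter driven by the PGC-1α promoter, grown in high-glucose DMEM with 10% FBS, penicillin and streptomycin at 37 °C in 5% CO2. About 2800 cells per well; after 24 h, compound added at final 10 or 20 μM, or forskolin 5 μM or dexamethasone 100 nM, with equal DMSO as blank. Incubated overnight, then luciferase substrate added and luminescence read. Values normalized to DMSO (100%), mean ± SEM, Student's t test.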

[2] = target: T1, Peroxisome proliferator-activated receptor gamma coactivator 1-alpha (Homo sapiens); test: Activation of PGC1alpha transcriptional activity (unknown origin) expressed in HEK293 cells at 20 uM after overnight incubation by luciferase reporter gene assay relative to control; summary of the method: as §1
[3] = target: T1, Peroxisome proliferator-activated receptor gamma coactivator 1-alpha (Homo sapiens); test: Activation of PGC1alpha transcriptional activity (unknown origin) expressed in HEK293 cells at 100 nM after overnight incubation by luciferase reporter gene assay relative to control; summary of the method: as §1
[4] = target: T1, Peroxisome proliferator-activated receptor gamma coactivator 1-alpha (Homo sapiens); test: Activation of PGC1alpha transcriptional activity (unknown origin) expressed in HEK293 cells at 100 nM after 24 hrs by luciferase reporter gene assay relative to control; summary of the method: as §1
[5] = target: T1, Peroxisome proliferator-activated receptor gamma coactivator 1-alpha (Homo sapiens); test: Activation of PGC1alpha transcriptional activity (unknown origin) expressed in HEK293 cells at 5 uM after overnight incubation by luciferase reporter gene assay relative to control; summary of the method: as §1
[6] = target: T1, Peroxisome proliferator-activated receptor gamma coactivator 1-alpha (Homo sapiens); test: Activation of PGC1alpha transcriptional activity (unknown origin) expressed in HEK293 cells at 5 uM after 24 hrs by luciferase reporter gene assay relative to control

C[C@H](CC[C@@H](O[C@@H]1O[C@H](CO)[C@@H](O)[C@H](O)[C@H]1O[C@@H]1O[C@H](CO)[C@@H](O)[C@H](O)[C@H]1O)C(C)(C)O)[C@H]1CC[C@@]2(C)[C@@H]3CC=C4[C@@H](CC[C@H](O[C@@H]5O[C@H](CO[C@@H]6O[C@H](CO)[C@@H](O)[C@H](O)[C@H]6O)[C@@H](O)[C@H](O)[C@H]5O)C4(C)C)[C@]3(C)C(=O)C[C@]12C
Activity [1]: 129% | Activity [2]: 132%

C[C@H](CC[C@@H](O[C@@H]1O[C@H](CO)[C@@H](O)[C@H](O)[C@H]1O[C@@H]1O[C@H](CO)[C@@H](O)[C@H](O)[C@H]1O)C(C)(C)O)[C@H]1CC[C@@]2(C)[C@@H]3C(=O)C=C4[C@@H](CC[C@H](O[C@@H]5O[C@H](CO)[C@@H](O)[C@H](O)[C@H]5O)C4(C)C)[C@]3(C)[C@H](O)C[C@]12C
Activity [1]: 97.8% | Activity [2]: 122%

C[C@H](CC[C@@H](O[C@@H]1O[C@H](CO)[C@@H](O)[C@H](O)[C@H]1O[C@@H]1O[C@H](CO)[C@@H](O)[C@H](O)[C@H]1O)C(C)(C)O)[C@H]1CC[C@@]2(C)[C@@H]3CC=C4[C@@H](CC[C@H](O[C@@H]5O[C@H](CO)[C@@H](O)[C@H](O)[C@H]5O)C4(C)C)[C@]3(C)C(=O)C[C@]12C
Activity [1]: 107% | Activity [2]: 123%

C[C@H](CC[C@@H](O[C@@H]1O[C@H](CO)[C@@H](O)[C@H](O)[C@H]1O[C@@H]1O[C@H](CO)[C@@H](O)[C@H](O)[C@H]1O)C(C)(C)O)[C@H]1CC[C@@]2(C)[C@@H]3C(=O)C=C4[C@@H](CC[C@H](O[C@@H]5O[C@H](CO[C@@H]6O[C@H](CO)[C@@H](O)[C@H](O)[C@H]6O)[C@@H](O)[C@H](O)[C@H]5O)C4(C)C)[C@]3(C)[C@H](O)C[C@]12C
Activity [1]: 105% | Activity [2]: 126%

C[C@@H]1C[C@H]2[C@@H]3CCC4=CC(=O)C=C[C@]4(C)[C@@]3(F)[C@@H](O)C[C@]2(C)[C@@]1(O)C(=O)CO
Activity [3]: 172% | fold change (FC) [4]: 1.7

C=C[C@@]1(C)CC(=O)[C@]2(O)[C@@]3(C)[C@@H](O)CCC(C)(C)[C@@H]3[C@H](O)[C@H](OC(C)=O)[C@@]2(C)O1
Activity [5]: 145% | fold change (FC) [6]: 1.4
